Assay results taken from publication PMC5519285 (Pharmacology, biochemistry, and behavior, 2017).
Entries after “also recorded” stand apart in the source; their conditions may differ. Read-outs that look alike come from different tables or passages of the source. Marks after values point to notes of the source that are not given here.

How the values were obtained:
hGABAAR (α1β3γ2) = hGABAAR (α1β3γ2) (Homo sapiens, UniProt P14867+P18507); assay type: cell-based; conditions: HEK293 cells, human α1β3γ2, peak GABA EC15-evoked current
hGABAAR (α2β3γ2) = hGABAAR (α2β3γ2) (Homo sapiens, UniProt P18507+P47869); assay type: cell-based
hGABAAR (α3β3γ2) = hGABAAR (α3β3γ2) (Homo sapiens, UniProt P18507+P34903); assay type: cell-based
hGABAAR (α5β3γ2) = hGABAAR (α5β3γ2) (Homo sapiens, UniProt P18507+P31644); assay type: cell-based
rats [1] = assay: Pentylenetetrazole; assay type: in vivo, rat; conditions: i.p.
Summary of the method: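 Male Sprague Dawley rats (90–110 g), test compound suspended in 1% hydroxyethylcellulose/0.05% tween 80/0.05% antifoam, given 30 mg/kg i.p. 30 min before testing. Percent of rats without clonic convulsions recorded, 5 rats/group (vehicle 20), Fisher's exact test.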

rats [2] = conditions: cited from earlier work
[3] = ref Poe et al., 2016; cited from earlier work
mice = conditions: ref Lewter et al., 2017; cited from earlier work

Chain of hGABAAR (α3β3γ2) (P34903 29-492): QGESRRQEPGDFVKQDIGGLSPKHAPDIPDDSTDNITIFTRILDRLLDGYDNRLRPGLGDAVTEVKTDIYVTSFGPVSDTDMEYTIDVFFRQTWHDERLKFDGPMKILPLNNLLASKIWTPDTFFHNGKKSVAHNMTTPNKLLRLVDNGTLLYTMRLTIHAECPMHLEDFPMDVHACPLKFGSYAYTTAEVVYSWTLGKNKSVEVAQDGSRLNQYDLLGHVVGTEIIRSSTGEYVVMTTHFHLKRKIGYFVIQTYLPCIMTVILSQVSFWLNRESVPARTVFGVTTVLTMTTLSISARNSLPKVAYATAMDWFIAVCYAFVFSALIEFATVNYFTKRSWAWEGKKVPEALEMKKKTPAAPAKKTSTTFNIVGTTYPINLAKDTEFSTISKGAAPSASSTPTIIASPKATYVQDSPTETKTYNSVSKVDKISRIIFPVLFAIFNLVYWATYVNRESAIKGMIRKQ
Chain of hGABAAR (α3β3γ2) (P28472 26-473 partner): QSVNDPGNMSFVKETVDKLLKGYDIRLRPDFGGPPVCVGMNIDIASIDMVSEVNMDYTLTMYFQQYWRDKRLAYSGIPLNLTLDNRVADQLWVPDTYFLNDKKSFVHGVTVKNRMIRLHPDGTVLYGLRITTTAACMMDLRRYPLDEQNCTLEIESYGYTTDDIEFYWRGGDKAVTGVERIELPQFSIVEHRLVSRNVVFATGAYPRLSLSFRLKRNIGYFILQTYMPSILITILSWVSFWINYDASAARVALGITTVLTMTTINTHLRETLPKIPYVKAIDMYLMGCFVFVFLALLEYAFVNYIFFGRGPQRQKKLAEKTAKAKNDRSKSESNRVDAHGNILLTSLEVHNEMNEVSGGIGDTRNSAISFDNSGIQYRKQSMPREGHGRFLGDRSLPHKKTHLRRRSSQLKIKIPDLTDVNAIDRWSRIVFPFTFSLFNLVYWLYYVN
Chain of hGABAAR (α3β3γ2) (P18507 40-475): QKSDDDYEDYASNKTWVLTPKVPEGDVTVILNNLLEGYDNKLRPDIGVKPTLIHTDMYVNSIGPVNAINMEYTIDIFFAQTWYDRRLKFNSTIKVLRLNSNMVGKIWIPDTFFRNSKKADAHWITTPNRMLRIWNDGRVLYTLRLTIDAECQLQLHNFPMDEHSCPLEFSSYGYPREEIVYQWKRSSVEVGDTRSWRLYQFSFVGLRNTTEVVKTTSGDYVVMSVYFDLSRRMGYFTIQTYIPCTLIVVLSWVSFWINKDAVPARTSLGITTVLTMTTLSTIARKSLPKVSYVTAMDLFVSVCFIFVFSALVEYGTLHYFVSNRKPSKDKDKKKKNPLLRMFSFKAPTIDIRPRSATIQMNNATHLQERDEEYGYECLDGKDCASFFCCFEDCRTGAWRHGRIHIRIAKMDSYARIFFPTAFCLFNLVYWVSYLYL
Chain of hGABAAR (α2β3γ2) (P47869 29-451): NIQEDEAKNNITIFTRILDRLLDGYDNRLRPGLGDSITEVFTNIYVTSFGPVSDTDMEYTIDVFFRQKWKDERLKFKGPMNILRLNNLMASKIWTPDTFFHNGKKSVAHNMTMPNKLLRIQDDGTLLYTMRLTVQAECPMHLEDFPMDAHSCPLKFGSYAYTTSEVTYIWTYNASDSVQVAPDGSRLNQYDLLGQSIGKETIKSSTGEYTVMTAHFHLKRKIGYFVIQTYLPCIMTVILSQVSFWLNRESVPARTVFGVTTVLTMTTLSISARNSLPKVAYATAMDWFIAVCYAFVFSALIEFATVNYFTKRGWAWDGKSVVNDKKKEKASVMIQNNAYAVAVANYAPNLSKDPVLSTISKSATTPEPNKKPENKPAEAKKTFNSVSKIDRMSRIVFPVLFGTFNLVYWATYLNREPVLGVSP
Chain of hGABAAR (α2β3γ2) (P28472 26-473 partner): as the sequence (P28472 26-473 partner) above
Chain of hGABAAR (α2β3γ2) (P18507 40-475): as the sequence (P18507 40-475) above
Chain of hGABAAR (α5β3γ2) (P31644 32-462): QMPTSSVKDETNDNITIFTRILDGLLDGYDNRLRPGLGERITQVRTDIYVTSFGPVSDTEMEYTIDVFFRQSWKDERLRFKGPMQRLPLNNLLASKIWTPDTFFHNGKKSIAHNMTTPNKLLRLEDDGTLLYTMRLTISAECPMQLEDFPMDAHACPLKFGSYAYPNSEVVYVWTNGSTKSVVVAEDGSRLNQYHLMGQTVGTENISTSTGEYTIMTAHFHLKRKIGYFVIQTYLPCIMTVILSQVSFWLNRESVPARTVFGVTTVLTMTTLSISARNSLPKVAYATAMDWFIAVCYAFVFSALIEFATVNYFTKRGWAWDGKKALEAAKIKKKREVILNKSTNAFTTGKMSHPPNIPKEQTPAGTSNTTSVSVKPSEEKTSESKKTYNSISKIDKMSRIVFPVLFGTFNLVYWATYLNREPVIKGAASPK
Chain of hGABAAR (α5β3γ2) (P28472 26-473 partner): as the sequence (P28472 26-473 partner) above
Chain of hGABAAR (α5β3γ2) (P18507 40-475): as the sequence (P18507 40-475) above
Chain of hGABAAR (α1β3γ2) (P14867 28-456): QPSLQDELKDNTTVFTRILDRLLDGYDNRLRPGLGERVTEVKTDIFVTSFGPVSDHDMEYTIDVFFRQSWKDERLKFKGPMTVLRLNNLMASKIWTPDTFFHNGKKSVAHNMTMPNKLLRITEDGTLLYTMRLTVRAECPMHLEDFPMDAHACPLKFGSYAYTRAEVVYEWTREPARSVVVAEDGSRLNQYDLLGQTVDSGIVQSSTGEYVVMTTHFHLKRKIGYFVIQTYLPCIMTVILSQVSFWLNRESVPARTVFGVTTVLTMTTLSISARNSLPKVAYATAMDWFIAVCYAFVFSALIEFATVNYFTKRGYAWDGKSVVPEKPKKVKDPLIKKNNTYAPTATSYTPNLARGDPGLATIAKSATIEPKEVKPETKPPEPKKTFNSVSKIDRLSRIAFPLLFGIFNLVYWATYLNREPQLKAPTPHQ
Chain of hGABAAR (α1β3γ2) (P28472 26-473 partner): as the sequence (P28472 26-473 partner) above
Chain of hGABAAR (α1β3γ2) (P18507 40-475): as the sequence (P18507 40-475) above

CN1C(=O)CN=C(c2ccccc2)c2cc(Cl)ccc21 [Diazepam, diazepam]
GABAA-a1 Max (%GABA) (hGABAAR (α1β3γ2)): 171.9 %GABA | GABAA-a2 Max (%GABA) (hGABAAR (α2β3γ2); HEK293 cells, human α2β3γ2, peak GABA EC15-evoked current): 203.4 %GABA | GABAA-a3 Max (%GABA) (hGABAAR (α3β3γ2); HEK293 cells, human α3β3γ2, peak GABA EC15-evoked current): 265.6 %GABA | GABAA-a5 Max (%GABA) (hGABAAR (α5β3γ2); HEK293 cells, human α5β3γ2, peak GABA EC15-evoked current): 220.7 %GABA

C#Cc1ccc2c(c1)C(c1ccccn1)=NCc1c(C(=O)OCC)ncn1-2 [HZ-166]
reduction of convulsions induced by PTZ (rats [1]; 30 mg/kg): 60% | activity in Vogel conflict test (punished drinking) (rats [2]; ref Poe et al., 2016): not active | marble-burying [3]: decreased marble-burying

NCCCC(=O)O [GABA]
average maximum negative current amplitude (hGABAAR (α2β3γ2); saturating concentration of GABA, α2β3γ2): 0.8 nA | average maximum negative current amplitude (hGABAAR (α3β3γ2); saturating concentration of GABA, α3β3γ2): 1.0 nA | average maximum negative current amplitude (hGABAAR (α5β3γ2); saturating concentration of GABA, α5β3γ2): 0.9 nA

CCCC(CCC)C(=O)O [Valpro, valproic acid]
Anticonvulsant Effect (percent of animals protected, no clonic convulsions) (rats [1]; valproic acid 300 mg/kg, 35 mg/kg pentylenetetrazole s.c.): 100 ^* percent

C#Cc1ccc2c(c1)C(c1ccccn1)=NCc1c(-c3cnco3)ncn1-2 [Compound 9, 5-(8-Ethynyl-6-(pyridin-2-yl)-4H-benzo[f]imidazo[1,5-a][1,4]diazepin-3-yl)oxazole]
activity in Vogel conflict test (punished drinking) (rats [2]; ref Poe et al., 2016, listed as KRM-II-81): increased punished drinking; also recorded: efficacious | acid-induced pain behaviors (mice): attenuated acid-induced pain behaviors
